Test results taken from ChEMBL document CHEMBL2177095, “Discovery of selective and potent inhibitors of gram-positive bacterial thymidylate kinase (TMK)” (J Med Chem, 2012).
≈ marks a conversion by molar mass, not a printed value.

What was measured:
[1] = Inhibition of Staphylococcus aureus thymidylate kinase assessed as effect on conversion of dTDP to dTMP by luciferin/luciferase reporter gene based assay
[2] = Inhibition of Streptococcus pneumoniae thymidylate kinase assessed as effect on conversion of dTDP to dTMP by luciferin/luciferase reporter gene based assay
Staphylococcus aureus [3] = experiment: Antimicrobial activity against methicillin and quinolone-resistant Staphylococcus aureus by broth microdilution method; type: functional
Method in brief: (§1)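 MICs were determined against bacterial strains from the AstraZeneca collection. For S. aureus, MSQS means methicillin- and quinolone-sensitive, and MRQR means methicillin- and quinolone-resistant.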

Staphylococcus aureus [4] = experiment: Antimicrobial activity against methicillin and quinolone-sensitive Staphylococcus aureus by broth microdilution method; type: functional; method in brief: as §1
Streptococcus pneumoniae = experiment: Antimicrobial activity against Streptococcus pneumoniae by broth microdilution method; type: functional
Method in brief: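 Test organisms were strains from the AstraZeneca collection.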

[5] = Partition coefficient, log D of the compound at pH 7.4 by shake flask method; conditions: octanol/water
Candida albicans = experiment: Toxicity against Candida albicans; type: organism-based
[6] = Toxicity against human A549 cells; type: cell-based; conditions: read-out: MIC
Thymidylate kinase = target: T1, Thymidylate kinase (Homo sapiens, UniProt P23919); experiment: Inhibition of human thymidylate kinase assessed as effect on ATP production by Escherichia coli DdlA and Malachite green reagent based assay
T1 sequence (P23919 whole entry): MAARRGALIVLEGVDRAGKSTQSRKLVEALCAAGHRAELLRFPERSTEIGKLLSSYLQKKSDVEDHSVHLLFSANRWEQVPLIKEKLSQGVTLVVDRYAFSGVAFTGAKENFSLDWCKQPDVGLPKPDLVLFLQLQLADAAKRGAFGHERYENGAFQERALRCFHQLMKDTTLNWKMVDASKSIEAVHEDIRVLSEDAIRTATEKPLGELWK

Staphylococcus aureus [7] = experiment: Antimicrobial activity against Staphylococcus aureus infected in mouse thigh infection model assessed as compound dose causing microbial infection stasis administered as single dose; type: functional, Thigh muscle

Compound	IC50 [1]	IC50 [2]	MIC (Staphylococcus aureus [3])	MIC (Staphylococcus aureus [4])	MIC (Streptococcus pneumoniae)	other results
Cc1cn([C@H]2CCCN(Cc3cccc(Oc4cccc(F)c4)c3)C2)c(=O)[nH]c1=O	3200 nM	400 nM	–	–	–	–
Cc1cn([C@H]2CCCN(Cc3cccc(Oc4cccc(Cl)c4)c3)C2)c(=O)[nH]c1=O	1200 nM	150 nM	–	–	–	–
Cc1cn([C@H]2CCCN(Cc3cccc(Oc4cccc(Br)c4)c3)C2)c(=O)[nH]c1=O	600 nM	100 nM	–	–	–	–
Cc1cn([C@H]2CCCN(Cc3cccc(Oc4cc(F)cc(Cl)c4)c3)C2)c(=O)[nH]c1=O	2100 nM	100 nM	–	–	–	–
Cc1cn([C@H]2CCCN(Cc3cccc(Oc4cc(Cl)cc(Cl)c4)c3)C2)c(=O)[nH]c1=O	1500 nM	400 nM	–	–	–	–
Cc1cn([C@H]2CCCN(Cc3cccc(Oc4ccc(Cl)cc4)c3)C2)c(=O)[nH]c1=O	8500 nM	400 nM	–	–	–	–
Cc1cn([C@@H]2CCCN(Cc3cccc(Oc4ccc(Cl)cc4)c3)C2)c(=O)[nH]c1=O	> 200000 nM	5100 nM	–	–	–	–
Cc1cn([C@H]2CCCN(Cc3cccc(Oc4ccc(Cl)c(Cl)c4)c3)C2)c(=O)[nH]c1=O	2600 nM	400 nM	–	–	–	–
Cc1cn([C@@H]2CCCN(Cc3cccc(Oc4ccc(Cl)c(Cl)c4)c3)C2)c(=O)[nH]c1=O	> 200000 nM	18000 nM	–	–	–	–
Cc1cn([C@H]2CCCN(Cc3ccc(C(=O)O)c(Oc4cccc(Cl)c4)c3)C2)c(=O)[nH]c1=O	73 nM	1.9 nM	32 µg/mL (≈ 68.1 µM)	32 µg/mL (≈ 68.1 µM)	1 µg/mL (≈ 2.13 µM)	–
Cc1cn([C@H]2CCCN(Cc3ccc(C(=O)O)c(Oc4cccc(Br)c4)c3)C2)c(=O)[nH]c1=O	27 nM	1 nM	32 µg/mL (≈ 62.2 µM)	16 µg/mL (≈ 31.1 µM)	1 µg/mL (≈ 1.94 µM)	logD [5]: -0.51
Cc1cccc(Oc2cc(CN3CCC[C@H](n4cc(C)c(=O)[nH]c4=O)C3)ccc2C(=O)O)c1	114 nM	8 nM	128 µg/mL (≈ 285 µM)	64 µg/mL (≈ 142 µM)	4 µg/mL (≈ 8.9 µM)	–
Cc1cn([C@H]2CCCN(Cc3ccc(C(=O)O)c(Oc4cccc(F)c4)c3)C2)c(=O)[nH]c1=O	339 nM	28 nM	128 µg/mL (≈ 282 µM)	128 µg/mL (≈ 282 µM)	32 µg/mL (≈ 70.6 µM)	logD [5]: -1
Cc1cn([C@H]2CCCN(Cc3ccc(C(=O)O)c(Oc4cccc(C(F)(F)F)c4)c3)C2)c(=O)[nH]c1=O	–	10 nM	64 µg/mL (≈ 127 µM)	64 µg/mL (≈ 127 µM)	4 µg/mL (≈ 7.94 µM)	MIC (Candida albicans): > 64 µg/mL; MCC [6]: > 64 µg/mL; IC50 (Thymidylate kinase): > 200000 nM; logD [5]: -0.38
CC[C@H](c1ccc(C(=O)O)c(Oc2cccc(Cl)c2)c1)N1CCC[C@H](n2cc(C)c(=O)[nH]c2=O)C1 (racemic)	13.7 nM	0.6 nM	2 µg/mL (≈ 4.02 µM)	2 µg/mL (≈ 4.02 µM)	0.1 µg/mL (≈ 0.201 µM)	logD [5]: 0.2
Cc1cn(C2CCCN(Cc3cccc(Oc4cccc(C(F)(F)F)c4)c3)C2)c(=O)[nH]c1=O (racemic)	–	15000 nM	–	–	–	–
Cc1ccc(Oc2cccc(CN3CCCC(n4cc(C)c(=O)[nH]c4=O)C3)c2)cc1 (racemic)	59000 nM	6000 nM	–	–	–	–
Cc1cn(C2CCCN(Cc3cccc(Oc4ccc(Cl)cc4)c3)C2)c(=O)[nH]c1=O (racemic)	35000 nM	1300 nM	–	–	–	–
COc1ccc(Oc2cccc(CN3CCCC(n4cc(C)c(=O)[nH]c4=O)C3)c2)cc1 (racemic)	143000 nM	9000 nM	–	–	–	–
C[C@H]1COc2c(N3CCN(C)CC3)c(F)cc3c(=O)c(C(=O)O)cn1c23.C[C@H]1COc2c(N3CCN(C)CC3)c(F)cc3c(=O)c(C(=O)O)cn1c23.O [LEVOFLOXACIN]	–	–	–	–	–	Activity (Staphylococcus aureus [7]): 40 mg/kg
